Shown are actives, neighbours in structure and some others; about 2.2% of the full set was active somewhere.
NR2E3 ag-1 = inhibitors of NR2E3-RetCOR corepressor binding, primary screen, NR2E3 agonist project, biochemical, TR-FRET, GST-NR2E3, biotin-RetCOR. 320,000 tested, 0.12% active. inhibition of corepressor binding, % at 4.78 µM. Photoreceptor-specific nuclear receptor (Homo sapiens), Q9Y5X4. 1536-well;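 active means percent inhibition above the cutoff of mean plus 3 SD of all tested compounds, set per screening campaign, cut at about 20% in these data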
Target sequence (Q9Y5X4 whole entry, looked up): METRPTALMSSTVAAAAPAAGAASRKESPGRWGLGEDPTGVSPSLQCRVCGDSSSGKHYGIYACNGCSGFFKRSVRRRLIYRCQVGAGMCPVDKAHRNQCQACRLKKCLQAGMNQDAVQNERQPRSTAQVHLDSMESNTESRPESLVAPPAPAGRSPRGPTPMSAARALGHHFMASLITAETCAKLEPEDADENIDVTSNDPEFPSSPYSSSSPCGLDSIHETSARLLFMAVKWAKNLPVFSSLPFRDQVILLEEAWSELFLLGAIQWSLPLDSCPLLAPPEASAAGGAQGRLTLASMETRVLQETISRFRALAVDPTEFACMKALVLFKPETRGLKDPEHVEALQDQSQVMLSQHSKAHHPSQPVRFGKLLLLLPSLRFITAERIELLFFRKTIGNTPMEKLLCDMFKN
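Material: NR2E3–RetCOR corepressor complex / Amount: 1.35 nM GST-NR2E3 / Medium: Tris pH 7.5 / Compound: single nominal compound dose of 4.8 µM / Incubation: 5 h at 4 °C / Technique: TR-FRET, Eu(K)-anti-GST donor, streptavidin-D2 acceptor, ex 340, em 617/671 nm / Read-out basis: percent loss of FRET ratio relative to control wells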
miR-122 sensor = miR-122 Renilla sensor signal increase in Huh7, primary screen, miR-122 inhibitor project, cell-based, single point, plate reader. Huh7 miR-122 Renilla luciferase sensor, 48 h; neutral wells = 0, positive control = 100. activation (reporter increase), % at 12.5 µM. 340,000 tested, 0.3% active. AID 602342, 2012;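 active means mean replicate activation score at least 90 and every replicate individually at or above 90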;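 further: higher luciferase means less miR-122 activity so hits act as miR-122 inhibitors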
697 NFkB inh = inhibitors of PMA/ionomycin-induced NF-kB reporter, 697 cells, primary screen, B-cell NF-kB inhibitor project, cell-based, luminescence, uHTS | inhibition, % at 4 µM | 330,000 tested, 0.33% active | 697 B-cell NF-kB luciferase reporter, 16 h; in the data active means inhibition above about 35%
Jurkat NFkB inh = inhibitors of induced NF-kB luciferase reporter, primary screen, TCR NF-kB activation inhibitor project, cell-based, luminescence, uHTS. Jurkat, PMA/ionomycin-induced NF-kB luciferase reporter. inhibition, % at 4 µM. 330,000 tested, 0.53% active. AID 435003, 2010; in the data active means inhibition above about 50%
FGF22 binding = binders of human FGF22 protein, primary screen, FGF22 synaptogenesis inhibitor project, biophysical, thermal shift, single point; activity (Tm shift, normalised), % at 9.99 µM; recombinant FGF22 thermal shift, SYPRO orange fluorescence; percent of sucrose octasulfate shift, DMSO zero; AID 651658, 2012; 340,000 tested, 1.5% active;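 active means mean Tm shift, scaled 0 neutral to 100 positive control, at about 1.3% or above, every replicate too, limit read from the data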
Target sequence (Q9HCT0 whole entry, looked up): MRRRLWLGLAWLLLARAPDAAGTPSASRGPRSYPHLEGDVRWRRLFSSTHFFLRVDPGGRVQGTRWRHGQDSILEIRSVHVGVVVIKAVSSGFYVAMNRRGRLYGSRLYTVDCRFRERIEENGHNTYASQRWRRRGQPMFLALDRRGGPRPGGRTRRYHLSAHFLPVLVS
NR2E3 ag-2 = NR2E3 agonists in two-hybrid cells, primary screen, cell-based, luminescence, CHO-S, Gal4-NCOR/VP16-NR2E3; Photoreceptor-specific nuclear receptor (Homo sapiens), Q9Y5X4; luciferase; inhibition of corepressor binding, % at 3.98 µM; 360,000 tested, 0.35% active; AID 602229, 2012;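 active means inhibition above the mean of all tested compounds plus 3 SD, cut at about 70% in these data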;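 further: higher means lower luciferase signal from less NR2E3 corepressor binding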
Numbers stand for hits; – = inactive; · = no result given.

SMILES	NR2E3 ag-1	miR-122 sensor	697 NFkB inh	Jurkat NFkB inh	FGF22 binding	NR2E3 ag-2
NS(=O)(=O)OC(CCc1ccccc1)C(Cl)(Cl)Cl (stereo not drawn)	–	–	–	–	45	–
O=C1NC(=S)N(c2ccc(F)cc2)C(=O)/C1=C/c1ccco1	–	·	–	–	·	·
CC(=O)Nc1ccc(OCCF)cc1	–	–	–	–	43	–
Cc1cccc(OP(=O)(Nc2ccc(F)cc2)Oc2cccc(C)c2)c1	–	·	–	–	43	–
O=C(O)[C@H]1[C@H](CO)[C@H]2Cn3c(ccc(-c4ccc(F)cc4)c3=O)[C@@H]1N2CC1CCCCC1	·	·	·	·	–	·
COC(=O)[C@H]1[C@H](CO)[C@H]2Cn3c(ccc(-c4ccccc4)c3=O)[C@@H]1N2CC1CCCCC1	·	–	·	·	–	·
CN=C1CN(O)C(c2ccccc2)c2cc(Cl)ccc2N1 (stereo not drawn)	·	111	·	·	–	–
CC(=O)N1CCN(Cc2ccc(Cl)nc2)CC1	–	–	–	–	–	–
Cc1ccc2c(c1)C1CN(C)CCC1N2C(=O)c1cccnc1Cl (stereo not drawn)	–	–	–	–	–	–
COC(=O)[C@@H]1[C@@H](CO)[C@@H]2Cn3c(ccc(-c4cccnc4)c3=O)[C@H]1N2S(=O)(=O)c1ccccc1F	·	–	·	·	–	·
CCCC(C)C1(CC)C(=O)NC(=O)N=C1N (stereo not drawn)	–	–	–	–	44	–
CN(C)CC#Cc1ccc([C@@H]2[C@H]3CN(C(=O)Cc4ccccn4)CCCCN3[C@H]2CO)cc1	·	–	·	·	–	·
CCN(CC)S(=O)(=O)c1ccc(C)c(NCC(=O)Nc2ccc(C#N)c(Cl)c2)c1	–	119	–	–	·	–
O=c1cc(C2CCNCC2)[nH][nH]1	–	156	–	–	·	–
COc1ccc(-c2ccc([C@H]3[C@@H](CO)N4CCCCN(C(=O)Cc5ccccc5)C[C@@H]34)cc2)cc1	·	–	·	·	–	·
O=C(Cc1cccnc1)N1CCCCN2[C@H](CO)[C@@H](c3ccc(C#CC4CC4)cc3)[C@H]2C1	·	–	·	·	–	·
OC[C@@H]1[C@@H]2c3ccccc3NC[C@@H]2N1Cc1cccnc1	·	–	·	·	–	·
O=C1NC(=O)C(=Cc2ccco2)C(=O)N1	·	·	·	·	44	–
Cc1ccc(OP(=O)(Nc2cccc(C)c2)Oc2ccc(C)cc2)cc1	–	187	–	–	–	–
CC(=O)N1CCN(CC(=O)Nc2ccc(C#N)c(Cl)c2)CC1	–	·	–	–	–	–
CC12CCC3C(CC=C4CC5(CCC43C)OCCO5)C1CCC2=O (stereo not drawn)	–	–	–	–	44	–
CCn1nc(-c2ccccc2)nc2c(=O)n(C)c(=O)nc1-2	41	–	–	–	·	89
Cc1ccc2c(c1)C1CN(C)CCC1N2C(=O)c1cn(-c2ccccc2)nc1-c1ccccc1 (stereo not drawn)	–	·	–	–	1.6	–
O=C1NC(=O)C(=Cc2ccc(-c3ccc(Cl)cc3)o2)C(=O)N1	–	–	–	–	·	–
CC=Cc1ccc2n(c1=O)C[C@@H]1[C@@H](CO)[C@H](C(=O)OC)[C@H]2N1S(=O)(=O)c1cccc(C)c1 (mixture of isomers)	·	·	·	·	–	·
SMILES	NR2E3 ag-1	miR-122 sensor	697 NFkB inh	Jurkat NFkB inh	FGF22 binding	NR2E3 ag-2
COc1ccc2nc3oc(C(=O)N4CCC5(CC4)OCCO5)cc3cc2c1	–	·	–	–	44	–
Cc1oc2ccc(OC(=O)N(C)C)cc2c1C(=O)OC(C)C	–	143	–	–	·	–
Cc1cccc(OP(=O)(Nc2cccnc2)Oc2cccc(C)c2)c1	–	·	–	–	·	–
COc1ccc(N2C(=O)CC(=O)NC2=O)cc1	–	236	–	–	·	–
COc1ccc(NC(c2ccccc2F)P(=O)(Oc2ccccc2)Oc2ccccc2)cc1 (stereo not drawn)	–	·	–	–	44	–
C=CCC1([C@@H](C)CCC)C(=O)NC(=O)NC1=O	·	–	–	–	–	–
CCOc1ccc(NC(=O)c2c(O)[nH]c(=O)[nH]c2=O)cc1	–	–	–	–	–	–
O=C(COC(=O)c1cccc(O)c1)Nc1ccc(Cl)cc1C(=O)c1ccccc1	–	·	–	–	52	–
Cc1ccccc1S(=O)(=O)N1[C@@H]2c3ccc(-c4cccnc4)c(=O)n3C[C@H]1[C@H](CO)[C@H]2C(=O)O	·	–	·	·	–	·
O=C(O)c1ccc(Cl)nc1	–	–	–	–	43	–
O=C(COC(=O)c1cc(Br)cc(Br)c1O)NC12CC3CC(CC(C3)C1)C2	·	–	·	·	1.7	–
Cc1ccc(-n2c(O)c(/C=N/N3CCCCC3c3cccnc3)c(=O)[nH]c2=S)cc1 (stereo not drawn)	–	·	–	–	43	–
O=C(Cc1ccccn1)N1CCCCN2[C@H](C1)[C@@H](c1ccc(-c3ccccc3F)cc1)[C@@H]2CO	·	–	·	·	–	·
CC(C)NC(=O)N1[C@@H]2c3ccc(-c4cccc(C(=O)N(C)C)c4)c(=O)n3C[C@H]1[C@H](CO)[C@H]2C(=O)O	·	·	·	·	–	·
O=C(c1cccnc1)N1Cc2ccccc2-n2nncc2C1	·	–	·	·	44	–
O=C(Cc1cccnc1)N1CCCCN2[C@H](CO)[C@@H](c3ccc(C#CC4CCCC4)cc3)[C@@H]2C1	·	–	·	·	–	·
O=C1NC(=O)C(=Cc2ccc(-c3ccc(F)cc3O)o2)C(=O)N1	–	–	–	–	43	–
COc1ccc(NP(=O)(Oc2ccc(Cl)cc2)Oc2ccc(Cl)cc2)cc1OC	–	136	–	–	–	–
COc1ccc(-c2ccc([C@H]3[C@H](CO)N4CCCCN(C(=O)Cc5ccccc5)C[C@@H]34)cc2)cc1	·	–	·	·	–	·
